According to ChEMBL document CHEMBL1142328, “Imidazolidines as new anti-Trypanosoma cruzi agents: biological evaluation and structure-activity relationships” (Bioorg Med Chem, 2008):
The source made the active and inactive calls. The rule behind the calls is not given here.

Columns and labels:
[1] = system: Trypanosoma cruzi; test: Growth inhibition of Trypanosoma cruzi epimastigotes Tulahuen 2 at 25 uM; assay type: functional; details: for inhibition of growth at 25 µM: read-out: GI
Procedure, shortened: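 Epimastigotes in BHI-Tryptose + 5% FBS at 28 °C, inoculated at 1×10^6 cells/mL from 10-day stationary culture. Drug tested at 25 μM from DMSO stock (final DMSO ≤0.4%; 0.4% DMSO control). Inhibition % = {1 − [(Ap − A0p)/(Ac − A0c)]}×100 using A600 at day 0 and day 5. Means of three experiments.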

[2] = system: Trypanosoma cruzi; test: Growth inhibition of Trypanosoma cruzi epimastigotes Tulahuen 2; assay type: functional, organism-based
Procedure, shortened: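 Epimastigotes grown axenically at 28 °C in BHI-Tryptose with 5% FBS. Stationary-phase (10-day) cells inoculated at 1×10^6 cells/mL into medium with drug (DMSO stock, final DMSO ≤0.4%; 0.4% DMSO control). Growth followed by A600 daily. IC50 = concentration reducing the day-5 absorbance ratio vs control to 50%, over increasing concentrations. Means of three experiments.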

[3] = system: Trypanosoma cruzi; test: Increase in acetate metabolite excretion in cell free medium of Trypanosoma cruzi Y relative to control; assay type: functional, organism-based
Procedure, shortened: (§1)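 Parasites treated with compound for 2 days. 5 mL of culture centrifuged at 1500g, 10 min, 4 °C. Parasite-free supernatant stored at −20 °C, then analysed by 1H NMR. Metabolite signals confirmed by spiking and by a 4 µg/mL standard in phosphate buffer pH 7.4. Increase expressed as % relative to untreated cells.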

[4] = system: Trypanosoma cruzi; test: Increase in lactose metabolite excretion in cell free medium of Trypanosoma cruzi Y relative to control; assay type: functional, organism-based; details: in the assay text read “lactate” for “lactose”; procedure, shortened: as §1
[5] = system: Trypanosoma cruzi; test: Increase in alanine metabolite excretion in cell free medium of Trypanosoma cruzi Y relative to control; assay type: functional, organism-based; procedure, shortened: as §1
[6] = system: Trypanosoma cruzi; test: Increase in glycine metabolite excretion in cell free medium of Trypanosoma cruzi Y relative to control; assay type: functional, organism-based; procedure, shortened: as §1

SMILES | inhibition of growth at 25 µM [1] | IC50 [2] | also measured
Brc1cccc(N2CCN(CN3CCN(c4cccc(Br)c4)C3)C2)c1 | 10.8% |  | 
Clc1ccc(C2N(Cc3ccc(Cl)c(Cl)c3)CCN2Cc2ccc(Cl)c(Cl)c2)cc1 | 50% | 25 µM | 
Clc1ccc(CN2CCN(Cc3ccc(Cl)cc3)C2c2ccccc2)cc1 | 94.5% | 5 µM | 
CC1N(c2ccccc2)CCN1c1ccccc1 | 12.4% |  | 
Clc1cccc(CN2CCN(Cc3cccc(Cl)c3)C2c2ccccc2)c1 | 100% | 14.7 µM | 
Clc1ccc(CNCCNCc2ccc(Cl)cc2)cc1 |  | 2 µM | 
COc1ccc(CN2CCN(Cc3ccc(OC)cc3)C2c2ccc([N+](=O)[O-])cc2)cc1 | 83% | 16.5 µM | 
O=[N+]([O-])c1ccc(N2CCN(CN3CCN(c4ccc([N+](=O)[O-])cc4)C3)C2)cc1 | 0% |  | 
Clc1ccc(CN2CCN(Cc3ccc(Cl)cc3)C2/C=C/c2ccccc2)cc1 | 100% | 10.2 µM | 
Clc1ccc(CN2CCN(Cc3ccc(Cl)c(Cl)c3)C2c2ccc(Cl)c(Cl)c2)cc1Cl | 30% |  | 
Cc1ccc(N2CCN(C)C2c2ccccc2)cc1 (stereo unspecified) | 8.9% |  | 
COc1ccc(CN2CCN(Cc3ccc(OC)cc3)C2c2cccc([N+](=O)[O-])c2)cc1 | 93% | 23 µM | 
COc1ccc(CN2CCN(Cc3ccc(OC)cc3)C2c2ccc(Cl)cc2)cc1 | 100% | 14.9 µM | 
c1ccc(N2CCN(CN3CCN(c4ccccc4)C3)C2)cc1 | 0% |  | 
Cc1ccc(N2CCN(CN3CCN(c4ccc(C)cc4)C3)C2)cc1 | 0% |  | 
Cc1ccc(N2CCN(Cc3ccccc3)C2c2ccccc2)cc1 (stereo unspecified) | 46% |  | 
COc1ccc(CNCCNCc2ccc(OC)cc2)cc1 |  | 16.2 µM | 
Cc1ccc(CN2CCN(Cc3ccc(C)cc3)C2c2cccc(Cl)c2)cc1 | 99% | 13.4 µM | 
Cc1ccc(CN2CCN(Cc3ccc(C)cc3)C2c2ccccc2)cc1 | 100% | 12.5 µM | 

SMILES | inhibition of growth at 25 µM [1] | IC50 [2] | also measured
O=[N+]([O-])c1ccc(C2N(Cc3ccc(Cl)cc3)CCN2Cc2ccc(Cl)cc2)cc1 | 100% | 14.5 µM | 
Brc1ccc(N2CCN(CN3CCN(c4ccc(Br)cc4)C3)C2)cc1 | 0% |  | 
COc1ccc(CN2CCN(Cc3ccc(OC)cc3)C2/C=C/c2ccccc2)cc1 | 98.6% | 10 µM | 
c1ccc(C2N(c3ccccc3)CCN2c2ccccc2)cc1 | 39.6% |  | 
Oc1ccccc1C1N(Cc2ccc(Cl)cc2)CCN1Cc1ccc(Cl)cc1 | 86.8% | 4.3 µM | 
Clc1ccc(N2CCN(CN3CCN(c4ccc(Cl)cc4)C3)C2)cc1 | 0% |  | 
Cc1ccc(CN2CCN(Cc3ccc(C)cc3)C2c2ccc(Cl)cc2)cc1 | 100% | 9 µM | 
Oc1cccc(C2N(Cc3ccc(Cl)cc3)CCN2Cc2ccc(Cl)cc2)c1 | 97.4% | 4.6 µM | Activity [3]: 60%; Activity [4]: 30%; Activity [5]: 40%; Activity [6]: 60%
c1ccc(CN2CCN(c3ccccc3)C2c2ccccc2)cc1 (stereo unspecified) | 45.1% |  | 
Clc1cccc(CN2CCN(Cc3cccc(Cl)c3)C2)c1 | 100% | 9.7 µM | 
COc1ccc(CN2CCN(Cc3ccc(OC)cc3)C2c2cccc(Cl)c2)cc1 | 95% | 14 µM | 
Clc1ccc(C2N(Cc3ccccc3)CCN2Cc2ccccc2)cc1 | 60% | 23.5 µM | 
Cc1ccc(N2CCN(Cc3ccccc3)C2)cc1 | 44.2% |  | 
Clc1ccc(CN2CCN(Cc3ccc(Cl)cc3)C2c2ccco2)cc1 | 89.4% | 4.3 µM | 
c1ccc(N2CCN(c3ccccc3)C2)cc1 | 12.3% |  | 
Oc1ccccc1CNCCNCc1ccccc1O |  |  | Activity [1]: inactive
Clc1ccc(CN2CCN(Cc3ccc(Cl)c(Cl)c3)C2c2ccccc2)cc1Cl | 100% | 6.4 µM | 
Clc1ccc(CN2CCN(Cc3ccc(Cl)cc3)C2c2cccc(Cl)c2)cc1 | 100% | 4.7 µM | 
CC1CS(=O)(=O)CCN1/N=C/c1ccc([N+](=O)[O-])o1 (stereo unspecified) [NIFURTIMOX] | 100% |  | 

SMILES | inhibition of growth at 25 µM [1] | IC50 [2] | also measured
Clc1cccc(N2CCN(CN3CCN(c4cccc(Cl)c4)C3)C2)c1 | 8% |  | 
Oc1ccccc1CN1CCN(Cc2ccccc2O)C1c1ccccc1 | 4.8% |  | 
COc1ccc(CN2CCN(Cc3ccc(OC)cc3)C2c2ccc(Cl)c(Cl)c2)cc1 | 91% | 16 µM | 
Clc1ccc(CN2CCN(Cc3ccc(Cl)c(Cl)c3)C2)cc1Cl | 100% | 15.1 µM | 
COc1ccc(CN2CCN(Cc3ccc(OC)cc3)C2C)cc1 | 40% | 37 µM | 
Clc1ccc(CN2CCN(Cc3ccc(Cl)cc3)C2c2ccc(Cl)cc2)cc1 | 100% | 8.9 µM | 
COc1ccc(N2CCN(CN3CCN(c4ccc(OC)cc4)C3)C2)cc1 | 0% |  | 
Clc1ccc(CN2CCN(Cc3ccc(Cl)c(Cl)c3)C2c2ccco2)cc1Cl | 93.9% | 4.1 µM | Activity [3]: 10%; Activity [4]: 10%; Activity [5]: 30%; Activity [6]: 15%
Clc1ccc(CN2CCN(Cc3ccc(Cl)cc3)C2c2ccc(Cl)c(Cl)c2)cc1 | 92% | 9 µM | 
Clc1ccc(N2CCN(Cc3ccccc3)C2)cc1 | 64.7% |  | 
COc1ccc(CN2CCN(Cc3ccc(OC)cc3)C2c2ccccc2Cl)cc1 | 49% | 25.3 µM | 
CN1CCN(c2ccccc2)C1c1ccccc1 (stereo unspecified) | 0% |  | 
Clc1ccc(CN2CCN(Cc3ccc(Cl)cc3)C2c2ccccc2Cl)cc1 | 100% | 11 µM | 
c1ccc(CN2CCN(c3ccccc3)C2)cc1 | 17.2% |  | 
Clc1ccc(CN2CCN(Cc3ccc(Cl)cc3)C2)cc1 | 100% | 10.3 µM | 
COc1ccc(CN2CCN(Cc3ccc(OC)cc3)C2c2ccccc2)cc1 | 75.3% | 1.1 µM | 
COc1ccc(C2N(Cc3ccc(Cl)cc3)CCN2Cc2ccc(Cl)cc2)cc1 | 100% | 5 µM | 
Clc1ccc(N2CCN(Cc3ccccc3)C2c2ccccc2)cc1 (stereo unspecified) | 70.4% |  | 
c1ccc(CN2CCN(Cc3ccccc3)C2c2ccccc2)cc1 | 63% |  | 
